Experimental data taken from ChEMBL document CHEMBL1153564 (Antimicrob Agents Chemother, 2008).
Values after ≈ are worked out from the molar mass of the structure shown. Active and inactive are the calls of the source. No cut-off for these calls is given here. Starred links: 1 amine or outer side, 2 acyl side, 3 side chain; linkers in the order of their positions; H or OH if unused. Positions of bridges follow the written chain, without caps; N, C: chain ends. Non-standard residues stand in square brackets, D forms with d. Residues, ends and D or L forms follow the SMILES beside them. *: point of attachment. pTerphenylCO(4''-OnC5H11) = CCCCCOc1ccc(-c2ccc(-c3ccc(C(=O)*)cc3)cc2)cc1; Orn(4R-OH,5R-OH) = O=C([C@H](C[C@@H](O)[C@@H](O)N[*:3])N[*:1])[*:2]; hTyr(3S-OH,4S-OH) = N[C@H](C(=O)O)[C@H](O)[C@@H](O)c1ccc(O)cc1; Pro(3S-OH,4S-Me) = C[C@H]1CN[C@H](C(=O)O)[C@H]1O; Hyp = O=C(O)[C@@H]1C[C@@H](O)CN1

Assays:
Candida albicans [1] = assay: Antifungal activity against Candida albicans K-1 infected in neutropenic ICR/Swiss mouse candidiasis model assessed as dose required for 1-log10 reduction in […] per kidney administered intraperitoneally every 24 hrs up to 4 days measured per 24 hrs; format: functional
[2] = AUC (0 to infinity) in serum of neutropenic ICR/Swiss mouse candidiasis model at 20 mg/kg, ip by reverse-phase high-pressure liquid chromatography; format: ADME, organism-based; design: time infinity, dose 20 mg/kg, route intraperitoneal
How it was run: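 Single ip dose in 0.2 ml to infected neutropenic mice. Serum from groups of three isoflurane-anaesthetised mice at 1, 4, 8, 12, 24 and 48 h, stored −80°C. Drug measured by reverse-phase HPLC with fluorescence detection against loratadine internal standard (calibration 10–50,000 ng/ml). Noncompartmental analysis; AUC by trapezoidal rule.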

Nakaseomyces glabratus [3] = assay: Antifungal activity against Candida glabrata 5376 infected in neutropenic ICR/Swiss mouse candidiasis model assessed as dose required for 1-log10 reduction in […] per kidney administered intraperitoneally once every 96 hrs measured per 96 hrs; format: functional
How it was run: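 Neutropenic ICR/Swiss mice infected i.v. with the strain; therapy began 2 h later. Total doses of 1.25–320 mg/kg/96 h were given i.p. as 1, 2, 4 or 6 doses (q96h, q48h, q24h, q16h), three mice per regimen. Kidney CFU were counted after 4 days. Effect is the change from untreated controls at the end of therapy.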

Candida albicans [4] = assay: Antifungal activity against Candida albicans K-1 infected in neutropenic ICR/Swiss mouse candidiasis model assessed as reduction of […] in kidney at 1.25 mg/kg, ip administered 2 hrs postinfection as single dose measured within 1 to 4 hrs post dosing by time-kill assay; format: functional, organism-based; design: dose 1.25 mg/kg
How it was run: (§1)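 Neutropenic mice given a single ip dose (1.25, 5 or 20 mg/kg) 2 h after tail-vein infection. Kidneys from 3 mice per time point collected nine times over 96 h. Homogenates serially diluted 1:10 and plated on SDA, 24 h at 35°C. Detection limit 100 CFU/ml.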

Serum = assay: Fraction unbound in Candida albicans K-1 infected neutropenic ICR/Swiss mouse serum at 1.25 mg/kg, ip administered 2 hrs postinfection as single dose; format: ADME, organism-based; design: dose 1.25 mg/kg, route intraperitoneal; conditions: in vivo
Candida albicans [5] = assay: Antifungal activity against Candida albicans K-1 infected in neutropenic ICR/Swiss mouse candidiasis model assessed as reduction of […] in kidney at 1.25 mg/kg, ip administered 2 hrs postinfection as single dose measured after 96 hrs post dosing by time-kill assay; format: functional, organism-based; design: dose 1.25 mg/kg; how it was run: as §1
Candida albicans [6] = assay: Antifungal activity against Candida albicans K-1 infected in neutropenic ICR/Swiss mouse candidiasis model assessed as suppression of fungal regrowth at 20 mg/kg, ip administered 2 hrs postinfection as single dose by time-kill assay; format: functional, organism-based; design: dose 20 mg/kg
How it was run: (§2)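 Single ip dose (20, 5 or 1.25 mg/kg) given 2 h after iv infection of neutropenic mice with K-1. Three treated and three control mice were sampled at intervals over 96 h for kidney CFU. PAFE is the time for treated burden to rise 1 log10 after serum levels fall below MIC, minus the same time in controls. Free drug was taken as 1%.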

Candida albicans [7] = assay: Antifungal activity against Candida albicans K-1 infected in neutropenic ICR/Swiss mouse candidiasis model assessed as reduction of […] in kidney at 5 mg/kg, ip administered 2 hrs postinfection as single dose measured after 96 hrs post dosing by time-kill assay; format: functional, organism-based; design: dose 5 mg/kg; how it was run: as §2
Nakaseomyces glabratus [8] = assay: Antifungal activity against Candida glabrata 5592 assessed as partial growth inhibition after 24 hrs by CLSI end point method; format: functional; conditions: Nakaseomyces glabratus, 5592, 24 h
How it was run: (§3)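 Two end points were read against the drug-free control well: partial growth inhibition (the CLSI end point) and complete inhibition. Run in duplicate on four separate occasions; the value is the mean. Drug stock was made in DMSO and diluted in 0.9% NaCl.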

Nakaseomyces glabratus [9] = assay: Antifungal activity against Candida glabrata 5376 infected in neutropenic ICR/Swiss mouse candidiasis model assessed as suppression of fungal regrowth at 20 mg/kg, ip administered 2 hrs postinfection as single dose by time-kill assay; format: functional, organism-based; design: dose 20 mg/kg
How it was run: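 Neutropenic mice were infected i.v. and 2 h later given a single i.p. dose (1.25, 5 or 20 mg/kg). Groups of three treated and three control mice were killed at intervals over 96 h, and kidney CFU were counted on SDA (limit 100 CFU/ml). The post-antifungal effect is t − c: the time for a 1 log10 CFU/kidney increase once serum levels fall below the MIC in treated mice, minus the same time in controls.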

Nakaseomyces glabratus [10] = assay: Antifungal activity against Candida glabrata 37661 assessed as partial growth inhibition after 24 hrs by CLSI end point method; format: functional; conditions: Nakaseomyces glabratus, 37661, 24 h; how it was run: as §3
Nakaseomyces glabratus [11] = assay: Antifungal activity against Candida glabrata 513 assessed as complete growth inhibition after 24 hrs by CLSI end point method; format: functional; conditions: Nakaseomyces glabratus, 513, 24 h; how it was run: as §3
Nakaseomyces glabratus [12] = assay: Antifungal activity against Candida glabrata 5376 infected in neutropenic ICR/Swiss mouse candidiasis model assessed as dose required for 1-log10 reduction in […] per kidney administered intraperitoneally every 24 hrs up to 4 days measured per 24 hrs; format: functional
How it was run: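 Neutropenic mouse disseminated candidiasis, with i.p. therapy starting 2 h after i.v. infection. Five total doses of 0.078–20 mg/kg/24 h were given q24h for 4 days, three mice per dose. Kidney CFU were counted at the end and compared with untreated controls. The dose giving a 1 log10 CFU/kidney reduction was derived from the sigmoid Hill dose–effect model.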

Candida albicans [13] = assay: Antifungal activity against Candida albicans K-1 infected in neutropenic ICR/Swiss mouse candidiasis model assessed as […] burden per kidney administered intraperitoneally once every 96 hrs measured per 96 hrs; format: functional; conditions: K-1, Kidney, ip
How it was run: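 Neutropenic mice were infected iv with C. albicans K-1 2 h before therapy. Total doses of 1.25, 5, 20, 80 and 320 mg/kg/96 h were split into 1, 2, 4 or 6 ip doses (q96h, q48h, q24h, q16h), three mice per regimen. Effect is the log10 CFU/kidney relative to untreated controls at 96 h. Static and 1-log doses were taken from a Hill model fit.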

Nakaseomyces glabratus [14] = assay: Antifungal activity against Candida glabrata 32930 assessed as partial growth inhibition after 24 hrs by CLSI end point method; format: functional; conditions: Nakaseomyces glabratus, 32930, 24 h
How it was run: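 CLSI M27-A2 broth dilution. Two end points read against the drug-free control well: partial inhibition (CLSI end point) and complete inhibition. Run in duplicate on four separate occasions; value is the mean. Drug stock in DMSO, diluted in 0.9% NaCl.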

Candida albicans [15] = assay: Antifungal activity against Candida albicans 580 infected in neutropenic ICR/Swiss mouse candidiasis model assessed as dose required for 1-log10 reduction in […] per kidney administered intraperitoneally every 24 hrs up to 4 days measured per 24 hrs; format: functional
How it was run: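 Neutropenic mice (cyclophosphamide sc on days −4, −1 and +2) were infected iv 2 h before therapy. Five total doses from 0.078 to 20 mg/kg/24 h were given ip q24h for 4 days, three mice per regimen. Kidney CFU were measured at the end of therapy. Static and 1-log-kill doses were derived from a Hill sigmoid dose-effect fit.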

Nakaseomyces glabratus [16] = assay: Antifungal activity against Candida glabrata 5592 infected in neutropenic ICR/Swiss mouse candidiasis model assessed as fungal count per kidney administered 2 hrs postinfection measured up to 48 hrs; format: functional
How it was run: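 Female ICR/Swiss mice (23–27 g) made neutropenic with cyclophosphamide s.c. (150 mg/kg day −4, 100 mg/kg day −1, 100 mg/kg day +2). Infected by tail vein with 0.1 ml inoculum (~6.1 log10 CFU/ml). Kidneys of untreated mice were homogenised and plated on SDA for 24 h at 35°C. Growth over 48 h is given as log10 CFU/kidney.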

In the case of `CCCCCOc1ccc(-c2ccc(-c3ccc(C(=O)N[C@H]4C[C@@H](O)[C@@H](O)NC(=O)[C@@H]5[C@@H](O)[C@@H](C)CN5C(=O)[C@H]([C@@H](C)O)NC(=O)[C@H]([C@H](O)[C@@H](O)c5ccc(O)cc5)NC(=O)[C@@H]5C[C@@H](O)CN5C(=O)[C@H]([C@@H](C)O)NC4=O)cc3)cc2)cc1` [ANIDULAFUNGIN] ({pTerphenylCO(4''-OnC5H11)}-[Orn(4R-OH,5R-OH)]T[Hyp][hTyr(3S-OH,4S-OH)]T[Pro(3S-OH,4S-Me)]; lactam 1-C), the Activity (Candida albicans [1]) is reported as 2 mg/kg, the AUC(0-inf) [2] is reported as 382 µg·h/mL and the Activity (Nakaseomyces glabratus [3]) is reported as 16.6 mg/kg. The Activity (Candida albicans [4]) was “Active”, the Fu (Serum) was 1% and the Activity (Candida albicans [5]) was “Active”. The Activity (Candida albicans [6]) was “Active”, the Activity (Candida albicans [7]) was “Active” and the MIC (Nakaseomyces glabratus [8]) was 0.06 µg/mL (≈ 0.0526 µM). For the same molecule, the Activity (Nakaseomyces glabratus [9]) was “Active”, the MIC (Nakaseomyces glabratus [10]) was 2 µg/mL (≈ 1.75 µM) and the MIC (Nakaseomyces glabratus [11]) was 0.12 µg/mL (≈ 0.105 µM). It also gave an Activity (Nakaseomyces glabratus [12]) of 7.5 mg/kg, an ED50 (Candida albicans [13]) of 2.13 mg/kg and an MIC (Nakaseomyces glabratus [14]) of 0.06 µg/mL (≈ 0.0526 µM). For the same molecule, the Activity (Candida albicans [15]) was 2.31 mg/kg and the log10cfu (Nakaseomyces glabratus [16]) was 2.1.
